Reference: ChEMBL document CHEMBL4431374, “Synthesis and Antitubercular Activity of New Benzo[b]thiophenes” (ACS Med Chem Lett, 2016)
Values after ≈ are worked out from the molar mass of the structure shown. Active and inactive are the calls of the source. The calls are words filed in the database; no cut-off is given here.

How the values were obtained:
Type in all cases: functional
[1] = tested on: Mycobacterium tuberculosis variant bovis BCG; experiment: Antitubercular activity against active Mycobacterium bovis BCG ATCC 35734 after 8 days by nitrate reductase assay; conditions: for MIC90: ATCC 35734, 192 h
[2] = tested on: Mycobacterium tuberculosis variant bovis BCG; experiment: Antitubercular activity against dormant Mycobacterium bovis BCG ATCC 35734 after 12 days by nitrate reductase assay; conditions: for MIC90: ATCC 35734, 288 h
[3] = tested on: Mycobacterium tuberculosis; experiment: Antitubercular activity against drug resistant active Mycobacterium tuberculosis H37Ra ATCC 25177 after 8 days by XTT reduction menadione assay; conditions: H37Ra ATCC 25177, 192 h
Summary of the method: (§1)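 H37Ra was tested by microdilution in 96-well plates, at 30–0.001 μg/mL in one-third dilutions. Each plate carried a rifampicin and isoniazid dilution series as positive controls. Growth was scored by XTT reduction menadione assay (XRMA) and cross-checked by a final absorbance reading at 600 nm.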

[4] = tested on: Mycobacterium tuberculosis; experiment: Antitubercular activity against drug resistant dormant Mycobacterium tuberculosis H37Ra ATCC 25177 after 12 days by XTT reduction menadione assay; conditions: H37Ra ATCC 25177, 288 h; summary of the method: as §1
[5] = tested on: Mycobacterium tuberculosis variant bovis BCG; experiment: Antitubercular activity against drug resistant dormant Mycobacterium bovis BCG ATCC 35734 at 3 to 30 ug/ml after 12 days by nitrate reductase assay

Row | Compound | MIC90 [1] [µg/mL] | MIC90 [2] [µg/mL] | MIC90 [3] [µg/mL] | MIC90 [4] [µg/mL] | Activity [5] [%] | Activity [1] | Activity [2]
1 | O=C(CC(=O)c1ccccc1O)c1cc2ccccc2s1 | 2.34 (≈ 7.9 µM) | 1.36 (≈ 4.59 µM) | 12.4 (≈ 41.9 µM) | 2.87 (≈ 9.68 µM) | >97 |  | 
2 | O=C(CC(=O)c1cc(Cl)cc(Cl)c1O)c1cc2ccccc2s1 |  |  |  |  |  | Active | Active
3 | Oc1ccc(Cl)cc1-c1cc(-c2cc3ccccc3s2)[nH]n1 |  |  |  |  | >97 |  | 
4 | CO[C@H]1/C=C/O[C@@]2(C)Oc3c(C)c(O)c4c(O)c(c(/C=N/N5CCN(C)CC5)c(O)c4c3C2=O)NC(=O)/C(C)=C\C=C\[C@H](C)[C@H](O)[C@@H](C)[C@@H](O)[C@@H](C)[C@H](OC(C)=O)[C@@H]1C [RIFAMPIN] | 0.004 (≈ 0.00486 µM) | 0.0042 (≈ 0.0051 µM) | > 10 | > 10 |  |  | 
5 | Cc1ccc(O)c(C(=O)CC(=O)c2cc3ccccc3s2)c1 |  | 0.71 (≈ 2.29 µM) |  |  |  |  | 
6 | O=C(CC(=O)c1cc(Br)ccc1O)c1cc2ccccc2s1 | 1.16 (≈ 3.09 µM) | 1.77 (≈ 4.72 µM) | 8.04 (≈ 21.4 µM) | 7.11 (≈ 18.9 µM) | >97 |  | 
7 | NNC(=O)c1ccncc1 [ISONIAZID] | 0.075 (≈ 0.547 µM) | 0.0078 (≈ 0.0569 µM) | > 10 | > 10 |  |  | 
8 | Cc1ccc(O)c(-c2cc(-c3cc4ccccc4s3)[nH]n2)c1 |  |  |  |  | >97 |  | 
9 | Cc1ccc2oc(-c3cc4ccccc4s3)cc(=O)c2c1 | 0.62 (≈ 2.12 µM) | 0.61 (≈ 2.09 µM) | 22.9 (≈ 78.2 µM) | 7.22 (≈ 24.7 µM) |  |  | 
10 | Cc1cc(O)c(C(=O)CC(=O)c2cc3ccccc3s2)cc1Cl | 0.56 to 1.9 (≈ 1.62 to 5.51 µM) | 0.9 (≈ 2.61 µM) |  |  | >97 |  | 
11 | Cc1ccc(C(=O)CC(=O)c2cc3ccccc3s2)c(O)c1 | 1.68 (≈ 5.41 µM) | 1.61 (≈ 5.19 µM) | 8.97 (≈ 28.9 µM) | 9.42 (≈ 30.4 µM) | >97 |  | 
12 | Cc1cc2oc(-c3cc4ccccc4s3)cc(=O)c2cc1Cl | 0.56 (≈ 1.71 µM) | 0.6 (≈ 1.84 µM) | 9.58 (≈ 29.3 µM) | 9.1 (≈ 27.8 µM) |  |  | 
13 | Oc1ccccc1-c1cc(-c2cc3ccccc3s2)[nH]n1 |  |  |  |  | >97 |  | 
14 | O=C(CC(=O)c1cc(Cl)ccc1O)c1cc2ccccc2s1 | 2.22 (≈ 6.71 µM) | 2.7 (≈ 8.16 µM) | 5.3 (≈ 16 µM) | 2.73 (≈ 8.25 µM) | >97 |  | 
